From ChEMBL document CHEMBL1177652 (Bioorg Med Chem, 2010)

Columns and labels:
[1] = molecular target: Cholinesterase (Homo sapiens, UniProt P06276); assay: Inhibition of human plasma BChE pretreated for 30 mins by Ellman technique; assay type: cell-free
[2] = molecular target: Acetylcholinesterase (Homo sapiens, UniProt P22303); assay: Inhibition of human whole RBC AChE pretreated for 30 mins by Ellman technique
[3] = test system: Rattus norvegicus; assay: Ex vivo inhibition of cholinesterase in Fischer-344 rat plasma at 10 mg/kg, ip after 60 mins by spectrophotometric analysis; assay type: functional; settings: Fischer-344, Plasma, 1 h, route intraperitoneal
How it was run: (§1)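 Anesthetized rats given 10 mg/kg i.p.; predrug blood for resting activity, then samples 5 min to 24 hr, centrifuged, plasma frozen at −80° C. Thawed plasma (10 ul) in 0.1 M sodium phosphate pH 7.4 ± iso-OMPA, then DTNB plus S-butyrylthiocholine; 412 nm read 20 min later, r.t., duplicates. Iso-OMPA-sensitive difference expressed as percent of predrug level.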

[4] = test system: Rattus norvegicus; assay: Ex vivo inhibition of cholinesterase in Fischer-344 rat plasma at 10 mg/kg, ip after 24 hrs by spectrophotometric analysis; assay type: functional; settings: Fischer-344, Plasma, route intraperitoneal; how it was run: as §1
[5] = test system: Rattus norvegicus; assay: Toxicity in Fischer-344 rat assessed as tremor at 10 mg/kg, ip; assay type: organism-based; parameters: dose 10 mg/kg, route intraperitoneal; settings: in vivo
[6] = test system: Rattus norvegicus; assay: Toxicity in Fischer-344 rat assessed as lacrimation and salivation at 10 mg/kg, ip; assay type: organism-based; parameters: dose 10 mg/kg, route intraperitoneal; settings: in vivo

Chain of Acetylcholinesterase (P22303 whole entry): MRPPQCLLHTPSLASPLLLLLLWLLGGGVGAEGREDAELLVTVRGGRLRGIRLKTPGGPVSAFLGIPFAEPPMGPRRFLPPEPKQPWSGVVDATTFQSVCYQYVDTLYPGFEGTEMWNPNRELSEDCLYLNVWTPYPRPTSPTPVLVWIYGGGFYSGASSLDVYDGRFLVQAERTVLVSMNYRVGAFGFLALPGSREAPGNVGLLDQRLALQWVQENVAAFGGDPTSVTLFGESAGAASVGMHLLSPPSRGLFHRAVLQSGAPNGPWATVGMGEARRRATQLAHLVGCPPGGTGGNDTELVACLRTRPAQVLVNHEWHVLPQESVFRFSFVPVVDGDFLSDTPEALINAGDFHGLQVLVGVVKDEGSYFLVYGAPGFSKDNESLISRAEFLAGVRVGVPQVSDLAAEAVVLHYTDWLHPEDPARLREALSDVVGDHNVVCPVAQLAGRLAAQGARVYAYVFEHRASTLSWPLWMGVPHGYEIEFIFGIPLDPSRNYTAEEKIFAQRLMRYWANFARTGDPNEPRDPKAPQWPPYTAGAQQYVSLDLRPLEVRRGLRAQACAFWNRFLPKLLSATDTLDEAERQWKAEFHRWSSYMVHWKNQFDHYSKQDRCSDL
Chain of Cholinesterase (P06276 whole entry): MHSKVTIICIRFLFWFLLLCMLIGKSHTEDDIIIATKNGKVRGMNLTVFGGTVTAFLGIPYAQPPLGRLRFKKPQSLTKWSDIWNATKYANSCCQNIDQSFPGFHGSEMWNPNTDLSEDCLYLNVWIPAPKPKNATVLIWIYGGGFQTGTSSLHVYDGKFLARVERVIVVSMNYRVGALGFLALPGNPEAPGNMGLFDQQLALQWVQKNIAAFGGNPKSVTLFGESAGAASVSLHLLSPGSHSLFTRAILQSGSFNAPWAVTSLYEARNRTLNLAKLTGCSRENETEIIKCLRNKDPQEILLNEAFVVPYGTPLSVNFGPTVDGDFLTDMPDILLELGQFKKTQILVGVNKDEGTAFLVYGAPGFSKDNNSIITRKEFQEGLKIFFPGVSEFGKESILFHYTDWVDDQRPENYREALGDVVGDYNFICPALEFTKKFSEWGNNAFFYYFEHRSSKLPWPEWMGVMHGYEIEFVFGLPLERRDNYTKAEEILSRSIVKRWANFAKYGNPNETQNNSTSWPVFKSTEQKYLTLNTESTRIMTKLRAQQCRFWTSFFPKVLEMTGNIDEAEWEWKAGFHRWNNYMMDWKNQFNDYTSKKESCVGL

Compound `CN(C)c1cccc(OC(=O)Nc2ccccc2)c1` has an IC50 [1] of 18 µM and an IC50 [2] of 2500 nM.
For `C[N+](C)(C)c1cccc(OC(=O)Nc2ccccc2)c1`, the IC50 [1] was 18 µM and the IC50 [2] was 1870 nM.
For `Cc1ccccc1NC(=O)Oc1ccc2c(c1)[C@]1(C)CC[N+](C)(C)C1N2C` (some centres not stated), the IC50 [2] was 14.6 nM.
Compound `CC(C)c1ccc(NC(=O)Oc2ccc3c(c2)[C@]2(C)CC[N+](C)(CCc4ccccc4)C2N3C)cc1` (some centres not stated) has an IC50 [2] of 300 nM.
`O=C(Nc1ccccc1)Oc1cccnc1` was tested, and the IC50 [1] was > 30 µM and the IC50 [2] was > 30000 nM.
For `C[n+]1cccc(OC(=O)Nc2ccccc2)c1`, the IC50 [2] was > 30000 nM.
Work on `CNC(=O)Oc1ccc2c(c1)[C@]1(C)CC[N+](C)(C)C1N2C` (some centres not stated) yielded an IC50 [2] of 26.1 nM.
In the case of `CN1c2ccc(OC(=O)Nc3ccccc3)cc2[C@]2(C)CC[N+](C)(C)C12` (some centres not stated), the IC50 [2] is reported as 25.4 nM.
`CC(C)c1ccc(NC(=O)Oc2ccc3c(c2)[C@]2(C)CC[N+](C)(C)C2N3C)cc1.[Br-]` (some centres not stated) was tested, and the inhibition in vivo at 10 mg/kg [3] was 66%, the inhibition in vivo at 10 mg/kg [4] was 33% and the Activity [5] was “Non-toxic”. The IC50 [2] was 145 nM and the Activity [6] was “Non-toxic”.
Compound `CN(C)C(=O)Oc1cccc([N+](C)(C)C)c1` [NEOSTIGMINE METHYLSULFATE] has an IC50 [1] of 0.06 µM.
